Calls of active or inactive are those of the source.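 The calls were made as follows, unless noted: active = inhibition at or above 50% relative to wild type and mutant plate controls; inactive = inhibition below 50%.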
What was measured:
[1] = inhibitors of TNFa-induced NFkB p65 translocation, primary screen, imaging, HUVEC, MLSMR starter and 10KST1 sets (AID 438;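 active = inhibition above 20% together with a positive visual image hit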;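 also: compound added about 3h40 before a 20 min TNFalpha stimulation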;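 as to inhibition: signal is the nuclear over cytoplasmic p65 intensity ratio per well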); conditions: HUVEC TNFa-induced p65 nuclear translocation; cell count: measured here: nuclei count (cytotoxicity indicator), at 2.08 µM; inhibition: at 2 µM, stronger effect = higher value, 0% TNFa-plus-vehicle, 100% no-TNFa wells
[2] = endothelial E-selectin expression blockers – imaging, HUVEC, immunofluorescence, MLSMR starter and 10KST1 sets, primary screen (AID 487;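 active = visually confirmed hit in the image check and inhibition above 20%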;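 as to inhibition: signal is fraction of cell area covered by stained E-selectin grains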;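 as to nuclei count: 100% = median nuclei count of all wells on the same plate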); conditions: HUVEC TNFalpha-induced E-selectin immunofluorescence imaging, at 2 µM; inhibition: stronger effect = higher value; nuclei count: measured here: cell number, toxicity
[3] = Primary imaging screen for DUSP6 inhibitors that restore phospho-Erk in transfected HeLa cells, chemical complementation (AID 609;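 active = compounds giving at least 50% inhibition in the cell-based MKP-3 phosphatase rescue imaging test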;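 as to inhibition: phospho-Erk level distribution per well compared with pooled transfected vehicle control wells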); conditions: HeLa MKP-3 transfected, phospho-Erk imaging KS statistic, at 10 µM, cells stimulated with TPA for 15 min
[4] = target: Dual specificity protein phosphatase 6 (Homo sapiens) (UniProt Q16828); assay: as above; conditions: HeLa MKP-3 transfected, phospho-Erk imaging KS statistic; at 10 µM; stronger effect = higher value; cells stimulated with TPA for 15 min
Sequence of Dual specificity protein phosphatase 6 (Homo sapiens) (Q16828 whole entry, looked up): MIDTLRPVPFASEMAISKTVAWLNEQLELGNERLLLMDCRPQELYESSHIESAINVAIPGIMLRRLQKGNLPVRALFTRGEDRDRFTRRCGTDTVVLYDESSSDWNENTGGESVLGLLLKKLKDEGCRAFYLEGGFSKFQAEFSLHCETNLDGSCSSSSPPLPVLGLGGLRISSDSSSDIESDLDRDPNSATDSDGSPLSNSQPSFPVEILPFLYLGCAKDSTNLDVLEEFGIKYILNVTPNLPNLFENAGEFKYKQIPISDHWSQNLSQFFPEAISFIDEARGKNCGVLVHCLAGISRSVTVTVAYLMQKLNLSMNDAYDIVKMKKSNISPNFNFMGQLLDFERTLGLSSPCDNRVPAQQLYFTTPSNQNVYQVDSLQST

[5] = target: Voltage-gated potassium channel subunit beta-2 (Rattus norvegicus) (UniProt P62483); assay: inhibitors of rat Kvbeta2 reductase activity – biochemical, NADPH fluorescence, primary screen (AID 622;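 active = fluorescence slope higher than the sample average by over 3 SD, cut at about -0.22 in these data, passing the limit was not always enough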;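 also: slope of raw intensity against log time taken from 70 to 1610 s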); conditions: recombinant KvBeta, 4-cyanobenzaldehyde reduction, at 10 µM, stronger effect = higher value
Sequence of Voltage-gated potassium channel subunit beta-2 (Rattus norvegicus) (P62483 whole entry, looked up): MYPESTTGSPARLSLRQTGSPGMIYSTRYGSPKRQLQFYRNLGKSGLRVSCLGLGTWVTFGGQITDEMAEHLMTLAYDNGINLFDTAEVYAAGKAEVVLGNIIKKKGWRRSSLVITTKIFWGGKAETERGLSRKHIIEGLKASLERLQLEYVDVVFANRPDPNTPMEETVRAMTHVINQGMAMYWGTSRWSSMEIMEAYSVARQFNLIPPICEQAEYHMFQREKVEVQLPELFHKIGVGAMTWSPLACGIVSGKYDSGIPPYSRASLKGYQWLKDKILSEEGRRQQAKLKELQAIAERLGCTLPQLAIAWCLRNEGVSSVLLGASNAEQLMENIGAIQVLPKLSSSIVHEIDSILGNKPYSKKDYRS

[6] = target: Voltage-gated potassium channel subunit beta-2 (Rattus norvegicus) (UniProt P62483); assay: enhancers of rat Kvbeta2 NADPH turnover – biochemical, NADPH fluorescence, primary screen (AID 623;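 active = NADPH fluorescence slope more negative than the mean of all samples by about 3 SD, 99.7% confidence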;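 also: fluorescence intensity change per second fitted from 20 to 320 s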); conditions: Recombinant KvBeta, NADPH fluorescence decrease slope, 10 min; at 10 µM; stronger effect = lower value
[7] = target: Alpha-2C adrenergic receptor (Homo sapiens) (UniProt P18825); assay: compounds altering alpha2C-coupled GIRK flux – cell-based, HEK293 alpha2C/GIRK1/2, thallium flux, primary screen (AID 624;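 active = fluorescence slope after compound addition differing from the mean of all screened samples at 99.7% confidence, in either direction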;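 also: slope of fluorescence ratio to pre-addition baseline per second over 15 to 24 s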); conditions: thallium flux BTC fluorescence, at 10 µM, actives lie on both sides
Sequence of Alpha-2C adrenergic receptor (Homo sapiens) (P18825 whole entry, looked up): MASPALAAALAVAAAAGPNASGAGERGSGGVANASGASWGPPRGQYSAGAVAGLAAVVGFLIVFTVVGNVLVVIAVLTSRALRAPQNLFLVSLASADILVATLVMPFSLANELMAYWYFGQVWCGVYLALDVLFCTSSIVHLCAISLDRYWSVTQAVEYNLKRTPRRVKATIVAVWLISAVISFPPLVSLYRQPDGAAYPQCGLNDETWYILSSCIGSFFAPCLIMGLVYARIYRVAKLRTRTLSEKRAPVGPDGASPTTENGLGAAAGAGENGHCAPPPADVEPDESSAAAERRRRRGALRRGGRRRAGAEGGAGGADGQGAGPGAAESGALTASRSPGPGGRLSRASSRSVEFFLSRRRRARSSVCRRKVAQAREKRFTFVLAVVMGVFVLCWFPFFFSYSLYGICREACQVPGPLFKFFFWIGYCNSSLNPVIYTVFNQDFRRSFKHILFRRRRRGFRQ

[8] = inhibitors of larval lipid processing in zebrafish, primary screen, whole organism, PED6 fluorescence, gall bladder and intestine (AID 686;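 active = a full or partial loss of lipid-probe fluorescence in the fish gall bladder, intestine or both, judged by eye; inactive = no fluorescence loss, or compound toxic to the fish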;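 also: larvae 5 to 7 days old with five fish per well; signal comes from phospholipase A2 cleavage of quenched PED6 carried via bile; overnight exposure to compound and PED6 before scoring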); conditions: Zebrafish larvae PED6 lipid processing, fluorescence scoring; screened at 20 µM (by protocol)
Procedure, shortened: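 Test system – live zebrafish larvae aged 5-7 days, whole organism · Buffer or medium – E3 fish medium · Reagent – quenched phospholipase substrate PED6, 100 nM final, ingested by larvae · Doses – 20 µM single dose · Incubation – overnight compound and PED6 incubation · Technique – visual fluorescence microscopy scoring of gall bladder, gut · Read-out basis – visual per-well fluorescence inhibition score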

[9] = loss of swimming-algae plug formation – whole organism, Chlamydomonas reinhardtii, WT vs cilia-less mutant, absorbance, 96-well, primary screen (AID 463189); conditions: Chlamydomonas reinhardtii gravitaxis, OD600 absorbance, 2 days; at 10 µM; stronger effect = higher value;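 also: 0% = wild type cc124 cells in DMSO and 100% = ciliumless bld1 mutant cells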
[10] = measured here: cell density z-score
[11] = measured here: nuclear c-Myc green intensity z-score
[12] = measured here: nuclear pErk red intensity z-score, stronger effect = higher value

SMILES	cell count [1]	inhibition [1]	inhibition [2]	nuclei count [2] [%]	z-score [3, 10]	z-score [3, 11]	z-score [3, 12]	inhibition [4]	fluorescence slope [5]	NADPH fluorescence slope [6]	slope [7]	outcome [8]	inhibition [9]
N#CC(C(=O)NC1CCCCC1)c1nc2ccccc2nc1N1CCN(c2ccccc2F)CC1 (stereo not given)	449	6.9% (inactive)	-71.6% (inactive)	150	0.949	-0.507	0.00921	7.83% (inactive)	-0.432 (inactive)	-1.4e-05 (inactive)	0.00608 (inactive)	inactive	1.07% (inactive)
CCOC(=O)c1c(NC(=O)CCN2CCOCC2)sc2c1CC(C)(C)OC2	658	-8.1% (inactive)	-45.3% (inactive)	163	0.476	1.14	0.27	-7.28% (inactive)	-0.422 (inactive)	-3e-05 (inactive)	0.00607 (inactive)	inactive	-12.8% (inactive)
CC1(C)CC(=O)C(CCCN2C(=O)c3ccccc3C2=O)C(=O)C1	527	0.1% (inactive)	10.1% (inactive)	93.2	-0.253	0.312	-1.11	-5.26% (inactive)	-0.379 (inactive)	-1.5e-05 (inactive)	0.00431 (inactive)	inactive	18% (inactive)
Nc1nonc1OCCc1ccccc1	540	-5.8% (inactive)	-31.5% (inactive)	160	0.698	1.41	0.0192	-6.06% (inactive)	-0.439 (inactive)	-4.6e-05 (inactive)	0.00604 (inactive)	inactive	-3.19% (inactive)
O=C(O)CC(NC(=O)COc1ccc(Cl)cc1Cl)C(=O)O (stereo not given)	629	-19.5% (inactive)	-11.7% (inactive)	197	0.18	0.773	0.0309	-9.66% (inactive)	-0.404 (inactive)	-7.4e-05 (inactive)	0.00527 (inactive)	inactive	0.167% (inactive)
CCCCC1CC1C(=O)Nc1ccc(OC)c(OC)c1 (stereo not given)	421	-0.9% (inactive)	-42.1% (inactive)	190	-1.27	-0.533	0.586	-8.95% (inactive)	-0.39 (inactive)	-2.3e-05 (inactive)	0.00756 (inactive)	inactive	22% (inactive)
COc1cc(C(=O)Nc2nccs2)cc(OC)c1OC	542	-19.4% (inactive)	53.4% (inactive)	163	1.12	-0.213	0.494	-13.3% (inactive)	-0.409 (inactive)	-6e-05 (inactive)	0.00501 (inactive)	inactive	-0.002% (inactive)
O=C(Nc1ncn[nH]1)c1c(Cl)ccc(Cl)c1Cl	597	-1.6% (inactive)	20% (inactive)	162	-1.37	0.992	0.69	-15% (inactive)	-0.362 (inactive)	-8.7e-06 (inactive)	0.00528 (inactive)	inactive	0.721% (inactive)
O=C(NCc1ccco1)c1ccc(=O)oc1	352	-6% (inactive)	-89.9% (inactive)	167	0.958	0.118	-1.31	23.4% (inactive)	-0.471 (inactive)	-0.000178 (inactive)	0.00508 (inactive)	inactive	2.62% (inactive)
CCN(CC)C(=O)CN(C#N)c1nc(NC(C)C)nc(NC(C)C)n1	594	5.2% (inactive)	-48.7% (inactive)	173	0.0403	2.22	-0.0328	5.65% (inactive)	-0.213 (inactive)	8.9e-06 (inactive)	0.00592 (inactive)	inactive	31.8% (inactive)
Cc1cc(C)nc(N(C#N)CC(=O)N(c2ccccc2)C(C)C)n1	584	-10.3% (inactive)	50% (inactive)	140	-1.19	-0.154	2.33	-11% (inactive)	-0.345 (inactive)	-2.8e-05 (inactive)	0.00548 (inactive)	inactive	5.11% (inactive)
Cc1cccc(OCC(=O)N2CCC(N3CCOCC3)CC2)c1	356	-12.6% (inactive)	-156% (inactive)	149	2.22	-1.72	0.299	17% (inactive)	-0.406 (inactive)	-4.5e-05 (inactive)	0.00455 (inactive)	inactive	11.3% (inactive)
Cc1cccc(OCc2nc(C)cc(=O)[nH]2)c1	594	-7.7% (inactive)	-84.7% (inactive)	173	2.18	0.349	-1.33	14% (inactive)	-0.409 (inactive)	-2.4e-05 (inactive)	0.00552 (inactive)	inactive	-4.66% (inactive)
CCOC(=O)c1c(C(C#N)C#N)cc(C)nc1C	521	-5.3% (inactive)	-83.6% (inactive)	129	0.584	-0.43	0.768	-2.07% (inactive)	-0.509 (inactive)	-8e-05 (inactive)	0.00491 (inactive)	inactive	9.41% (inactive)
CC(C)OC(=O)c1nn2c(C(F)(F)F)cc(-c3ccc(Br)o3)nc2c1Br	519	-4.9% (inactive)	5.6% (inactive)	127	-1.28	-0.277	1.66	-9.7% (inactive)	-0.29 (inactive)	-4.3e-06 (inactive)	0.00144 (inactive)	inactive	18.5% (inactive)
CCCCN(CCCC)c1nc2ccccc2nc1C(C#N)C(=O)NCCCOC (stereo not given)	382	-6.8% (inactive)	-187% (inactive)	156	-0.742	0.7	0.633	-5.89% (inactive)	-0.0828 (active)	9.1e-06 (inactive)	0 (active)	inactive	5.14% (inactive)
COc1ccccc1N(O)C1CC(=O)N(c2ccc(Br)cc2)C1=O (stereo not given)	351	4% (inactive)	46% (inactive)	74.7	-0.0216	1.1	0.319	-2.59% (inactive)	-0.415 (inactive)	-4.4e-05 (inactive)	0.00547 (inactive)	inactive	37.8% (inactive)
Cn1c(SCC(=O)NCc2ccccc2)nc2ccccc21	325	1.6% (inactive)	-60.9% (inactive)	79.7	0.441	2.21	-0.441	3.66% (inactive)	-0.364 (inactive)	-2.1e-05 (inactive)	0.00569 (inactive)	inactive; toxic	26.1% (inactive)
CNC(=O)c1cc2ccccc2o1	323	-23.3% (inactive)	-72.9% (inactive)	132	-1.3	-0.443	-1.56	-5.26% (inactive)	-0.428 (inactive)	-4.2e-05 (inactive)	0.00621 (inactive)	inactive	32% (inactive)
COc1cccc(-c2nc(N3CCCCC3)c3ccccc3n2)c1O	528	1.2% (inactive)	-31.1% (inactive)	142	1.81	0.268	-0.772	1.6e-07% (inactive)	-0.405 (inactive)	-3.2e-05 (inactive)	0.0042 (inactive)	inactive	15% (inactive)
CC(=O)c1cc(C#N)c(SCc2ccncc2)nc1C	591	-18.5% (inactive)	40% (inactive)	122	1.87	-0.619	1.67	-2.29% (inactive)	-0.548 (inactive)	-8.8e-06 (inactive)	0.00573 (inactive)	inactive	-20.5% (inactive)
CSC1=C(C#N)C(c2ccc(C)s2)CC(=O)N1 (stereo not given)	411	-0.1% (inactive)	13.9% (inactive)	63.5	0.0106	2.55	-0.606	13.2% (inactive)	-0.511 (inactive)	-5e-05 (inactive)	0.00472 (inactive)	inactive	24% (inactive)
CCCSC1=C(C#N)C(c2ccc(OC)cc2)C2=C(CC(C)(C)CC2=O)N1 (stereo not given)	364	-8.4% (inactive)	-74.2% (inactive)	160	1.35	-0.891	0.22	-4.59% (inactive)	-0.439 (inactive)	-0.000144 (inactive)	0.00555 (inactive)	inactive	15.5% (inactive)
Cc1ccc2[nH]c3c(N4CCN(Cc5ccc6c(c5)OCO6)CC4)ncnc3c2c1	390	-21.4% (inactive)	-47.6% (inactive)	168	-0.222	0.595	-3.73	-3.5% (inactive)	-0.396 (inactive)	-0.000159 (inactive)	0.00427 (inactive)	inactive; toxic	140% (active)
C=CCc1c(C)nc(SCCC)[nH]c1=O	540	-10.1% (inactive)	-102% (inactive)	135	0.611	-0.0505	-0.577	7.93% (inactive)	-0.486 (inactive)	-1.9e-05 (inactive)	0.0077 (inactive)	inactive	18.7% (inactive)

Source: PubChem BioAssay
